Series [1] relates to HepG2. Description: Antiproliferative activity against human HepG2 cells after 24 hrs by MTS assay. The format is functional. The following applies: HepG2, 24 h. Summed up: (§1)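 Cells plated (1×10^5 cells/mL) and treated about 24 h later with compounds in DMSO diluted in medium, 0.5 to 200 µM; viability read 24 h after treatment by MTS, absorbance 490 nm. GI50 from non-linear regression; mean ± SEM of three independent experiments. HCT116 and SW620 in McCoy's 5A, HepG2 in DMEM, all with 10% FBS, 37 °C, 5% CO2.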
(In general: Tetrazolium dyes change colour on reduction, which living cells bring about.)

For series [2], the target named is T1, Tumour suppressor p53/oncoprotein Mdm2 (Homo sapiens) (UniProt P04637+Q00987). Description: Inhibition of p53-MDM2 (unknown origin) interaction expressed in p53-deficient human HCT116 cells at 10 to 50 uM after 24 hrs by BiFC-based FACS flow cytometric analysis. The conditions noted are these: HCT-116. Type of series: cell-based. Summed up:
(§2)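 HCT116 p53-/- cells co-transfected with V1-p53/MDM2-V2 BiFC plasmids (1 µg each, Lipofectamine 2000). Medium replaced 4–6 h post-transfection and compounds in DMSO added. Cells harvested at 24 h with accutase, resuspended in PBS, and complementation fluorescence measured by flow cytometry; n = 3.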
(In general: In flow cytometry, cells or beads pass a laser one at a time.)

The subject of series [3] is HCT-116. The series is described as follows: Antiproliferative activity against p53-deficient human HCT116 cells after 24 hrs by MTS assay. The format is functional. The conditions noted are these: HCT-116, 24 h. Summed up:
as §1

Series [4] deals with SW-620. Description: Antiproliferative activity against human SW620 cells expressing p53 mutant after 24 hrs by MTS assay. The following applies: SW-620, 24 h. The format is functional. Summed up: as §1
The subject of series [5] is HCT-116. The series is described as follows: Antiproliferative activity against human HCT116 cells expressing p53 after 24 hrs by MTS assay. The format is functional. The conditions noted are these: HCT-116, 24 h. Summed up: as §1
The subject of series [6] is HCT-116. The series is described as follows: Induction of apoptosis in p53-deficient human HCT116 cells assessed as increase in PARP cleavage after 24 hrs by Western blotting analysis. The format is functional, cell-based. The following applies: in the assay text read “p53 wild-type” for “p53-deficient”. (In general: A western blot detects proteins with antibodies after separation by electrophoresis.)

Series [7] has as its target T1, Tumour suppressor p53/oncoprotein Mdm2 (Homo sapiens). The series is described as follows: Inhibition of p53-MDM2 (unknown origin) interaction expressed in p53-deficient human HCT116 cells at 25 to 50 uM after 24 hrs by BiFC-based FACS flow cytometric analysis. Type of series: cell-based. The conditions noted are these: HCT-116. Summed up: as §2
Series [8] concerns HCT-116. The series is described as follows: Induction of apoptosis in p53-deficient human HCT116 cells assessed as caspase 3 activation after 24 hrs by Western blotting analysis. The format is functional, cell-based. The conditions noted are these: in the assay text read “p53 wild-type” for “p53-deficient”. Summed up: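 HCT116 p53-/- cells seeded at 3×10^5 cells/mL and exposed to vehicle or compound at 25 and 50 µM for 24 h. Whole-cell extracts (60–80 µg) run on 8% and 14% SDS-PAGE and immunoblotted for caspase-3 or PARP-1/2. Bands quantified by densitometry and normalized to β-actin; three independent experiments.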

Series [9] in a line: Chemical stability in phosphate buffer at pH 7.4 up to 72 hrs by HPLC analysis. The format is physicochemical. The following applies: pH 7.4, 72 h. Summed up: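 12.5 µL of 10^-2 M DMSO stock added to 2.5 mL potassium phosphate buffer (pH 7.4, 0.5 M) at 37 °C; aliquots taken at intervals into acetonitrile and analysed by RP-18 HPLC (acetonitrile/water 70:30, 1 mL/min, UV 260 nm, 25 °C) over 72 h.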

Series [10] in a line: Half life in Sprague-Dawley rat liver microsomes by HPLC analysis in presence of NADPH-regenerating system. Type of series: ADME. Summed up: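 Male Sprague–Dawley pooled liver microsomes in potassium phosphate pH 7.4 with NADPH regenerating system, preincubated 5 min at 37 °C. Reaction started with 4 µL of 10^-3 M DMSO stock. Aliquots quenched in acetonitrile, centrifuged, and supernatant analysed by RP-18 HPLC at 260 nm for half-life.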

Series [11] deals with Plasma. The series is described as follows: Metabolic stability in human plasma up to 72 hrs by HPLC analysis. The format is ADME, cell-free.

This note sets out measurements from ChEMBL document CHEMBL3098112, “Synthesis and evaluation of spiroisoxazoline oxindoles as anticancer agents” (Bioorg Med Chem, 2014).

Activity calls are given as the source filed them. A value given as a limit tells only on which side of the number the result lay.

T1 sequence (P04637 whole entry, looked up): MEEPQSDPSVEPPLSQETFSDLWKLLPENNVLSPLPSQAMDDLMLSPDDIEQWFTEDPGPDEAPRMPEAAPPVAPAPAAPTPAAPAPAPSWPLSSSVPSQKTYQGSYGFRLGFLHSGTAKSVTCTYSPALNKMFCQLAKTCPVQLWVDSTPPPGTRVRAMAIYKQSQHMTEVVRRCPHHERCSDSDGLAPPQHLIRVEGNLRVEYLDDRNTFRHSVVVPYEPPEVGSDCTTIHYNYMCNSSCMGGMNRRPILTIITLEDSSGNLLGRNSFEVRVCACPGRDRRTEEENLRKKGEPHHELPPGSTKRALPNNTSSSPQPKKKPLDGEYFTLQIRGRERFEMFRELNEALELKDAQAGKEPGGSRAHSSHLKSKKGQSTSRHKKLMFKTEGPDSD
T1 sequence (Q00987 whole entry, looked up): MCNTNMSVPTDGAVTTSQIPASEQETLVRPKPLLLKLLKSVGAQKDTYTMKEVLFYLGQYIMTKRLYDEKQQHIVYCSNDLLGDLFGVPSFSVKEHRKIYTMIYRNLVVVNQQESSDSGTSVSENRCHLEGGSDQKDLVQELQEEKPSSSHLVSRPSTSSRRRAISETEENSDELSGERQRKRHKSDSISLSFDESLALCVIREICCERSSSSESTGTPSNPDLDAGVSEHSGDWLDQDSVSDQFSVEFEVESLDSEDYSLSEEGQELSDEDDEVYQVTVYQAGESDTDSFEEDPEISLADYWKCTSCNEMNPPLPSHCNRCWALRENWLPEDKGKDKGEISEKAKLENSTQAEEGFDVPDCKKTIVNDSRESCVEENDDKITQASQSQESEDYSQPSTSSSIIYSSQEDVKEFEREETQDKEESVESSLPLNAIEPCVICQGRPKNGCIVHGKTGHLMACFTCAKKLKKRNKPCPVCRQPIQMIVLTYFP

As a reminder, the GI50 is the concentration at which growth is held to half of that of the control. On to `O=C1Nc2ccccc2[C@]12ON=C(c1ccccc1)[C@H]2c1ccccc1` (relative stereo), for which the GI50 in series [1] is > 100 µM.

Take `O=C1Nc2ccc([N+](=O)[O-])cc2[C@]12ON=C(c1ccccc1)[C@H]2c1ccccc1` (relative stereo): the GI50 in [1] amounted to 83.6 µM.

As for `O=C1Nc2cc(Cl)ccc2[C@]12ON=C(c1ccccc1)[C@H]2c1ccccc1` (relative stereo), the inhibition entry in series [2] is “Active”. The GI50 in [3] came to 48.2 µM; in series [4] it was 48.9 µM; in series [1], 37.1 µM; in series [5] it was 39.8 µM.

Turning to `O=C1Nc2cc(Br)ccc2[C@]12ON=C(c1ccccc1)[C@H]2c1ccccc1` (relative stereo), the GI50 in series [3] was 40.6 µM; in [4], 39.6 µM; in series [1] it was 32.8 µM; in series [5], 35 µM.

As to `Cc1ccc(C2=NO[C@@]3(C(=O)Nc4cc(Cl)ccc43)[C@@H]2c2ccccc2)cc1` (relative stereo), the GI50 was determined as 30.6 µM in [3], 31.6 µM in series [4], 29.1 µM in series [1] and 26.6 µM in series [5]. For the same molecule, the Activity result in series [6] and in series [8] was “Dose-dependent effect” throughout. Further, the inhibition entry in series [7] is “Active”.

For orientation: half-life means the time needed for the level to fall by half in the phase considered. Regarding `COc1ccc(C2=NO[C@@]3(C(=O)Nc4cc(Br)ccc43)[C@@H]2c2ccccc2)cc1` (relative stereo), the GI50 in series [3] turned out to be 39 µM; in series [4] it was 40.4 µM; in series [1] it was 31.7 µM; in series [5], 33.4 µM. For the same molecule, the Stability result in [9] and in series [11] was “Stable” throughout. For the same molecule, in [10], the half-life was 3.62 h.

Regarding `COc1ccc(C2=NO[C@@]3(C(=O)Nc4cc(Cl)ccc43)[C@@H]2c2ccccc2)cc1` (relative stereo), the 50% growth inhibitory concentration (GI50) was 40.1 µM in series [3], 53.2 µM in series [4], 38.1 µM in series [1] and 34.7 µM in series [5]. Besides, the Stability entry in series [9] and in [11] was “Stable” throughout. The half-life in series [10] is 3.15 h. Moreover, the Activity entry in series [6] and in series [8] was “Dose-dependent effect” throughout. Also, in [7], the inhibition entry was “Active”.

For the molecule `COc1ccc(C2=NO[C@@]3(C(=O)Nc4cc(Cl)ccc43)[C@@H]2c2ccc(OC)cc2)cc1` (relative stereo), the concentration for 50% growth inhibition (GI50) in series [1] is > 100 µM.

For the molecule `COc1ccccc1C1=NO[C@@]2(C(=O)Nc3cc(Cl)ccc32)[C@@H]1c1ccccc1` (relative stereo), the GI50 in series [3] was found to be 35.6 µM; in series [4], 36.7 µM; in series [1] it was 35.7 µM; in series [5], 30.5 µM.

In series [1], `COc1ccc(C2=NO[C@@]3(C(=O)Nc4c(Cl)cccc43)[C@@H]2c2ccccc2)cc1` (relative stereo) showed a concentration for 50% growth inhibition (GI50) of 55.8 µM.

In [1], `COc1ccc(C2=NO[C@@]3(C(=O)Nc4ccccc43)[C@@H]2c2ccccc2)cc1` (relative stereo) gave a GI50 of 77.8 µM. This GI50 and that of the molecule before are within 1.5-fold of each other.

`COc1ccc([C@@H]2C(c3ccccc3)=NO[C@@]23C(=O)N(C)c2ccccc23)cc1` (relative stereo): the GI50 in series [1] is > 100 µM.

For `COc1ccc([C@@H]2C(c3ccccc3)=NO[C@@]23C(=O)Nc2ccccc23)cc1` (relative stereo), the 50% growth inhibitory concentration (GI50) in [1] was > 100 µM.

For `COc1ccc(C2=NO[C@@]3(C(=O)Nc4ccccc43)[C@@H]2c2ccc(OC)cc2)cc1` (relative stereo), the GI50 in series [1] is > 100 µM.

The molecule `O=C1Nc2c(Cl)cccc2[C@]12ON=C(c1ccc([N+](=O)[O-])cc1)[C@H]2c1ccccc1` (relative stereo) yielded a GI50 in [1] of 55.5 µM.

Turning to `COc1ccc(C2=N[C@@H](c3ccc(Cl)cc3)[C@@H](c3ccc(Cl)cc3)N2C(=O)N2CCNC(=O)C2)c(OC(C)C)c1` [NUTLIN-3], the GI50 in series [3] is 52.3 µM; in [1] it was 51.3 µM.

As to `O=C1Nc2ccccc2[C@]12ON=C(c1ccc([N+](=O)[O-])cc1)[C@H]2c1ccccc1` (relative stereo), the GI50 in [1] turned out to be 52.1 µM.

In series [1], `COc1ccc(C2=NO[C@@]3(C(=O)Nc4ccc([N+](=O)[O-])cc43)[C@@H]2c2ccccc2)cc1` (relative stereo) returned a GI50 of 53.1 µM.

For `O=C1Nc2cc(Cl)ccc2[C@]12ON=C(c1ccc([N+](=O)[O-])cc1)[C@H]2c1ccccc1` (relative stereo), the GI50 in series [3] was determined as 39 µM; in series [4], 33.5 µM; in [1] it was 33.8 µM; in series [5], 32.4 µM.
